Measured values published in paper PMC4025951 (Neurochemical research, 2013).
Where “and” joins values, the source holds several entries; their conditions need not be identical. Identical values can stand only once. Like-named read-outs stand apart in the source and are kept apart here.

What was measured:
VGLUT [1] = test: Vesicular glutamate uptake into synaptic vesicles; type: biochemical, rat
VGLUT [2] = test: Kinetics of vesicular glutamate uptake with Brilliant Yellow; type: biochemical, rat; details: competitive with glutamate; 0, 40, 60 and 80 nM Brilliant Yellow; n=3
[3] = test system: plasma membrane glutamate transporter; test: Na+-dependent synaptosomal glutamate uptake; type: biochemical, rat; details: for Glutamate uptake / %Control: 50 μM test agent; for Glutamate uptake: Na+-dependent [3H]glutamate uptake into synaptosomes; for %Control: synaptosomal glutamate uptake
Outline: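 Rat cerebrum synaptosomes (100 μg protein) were incubated 10 min at 37 °C in Krebs solution with 1 μM [3H]glutamate (5 Ci/mmol), ± 50 μM test agent. Na+-dependent uptake was NaCl minus choline chloride values, in dpm and % of control.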

[4] = target: T1, vesicular GABA transporter (Bos taurus, UniProt G3N354); test: Vesicular GABA uptake into synaptic vesicles; type: biochemical, bovine; details: concentrations up to 50 μM
T1 sequence (G3N354 1-526): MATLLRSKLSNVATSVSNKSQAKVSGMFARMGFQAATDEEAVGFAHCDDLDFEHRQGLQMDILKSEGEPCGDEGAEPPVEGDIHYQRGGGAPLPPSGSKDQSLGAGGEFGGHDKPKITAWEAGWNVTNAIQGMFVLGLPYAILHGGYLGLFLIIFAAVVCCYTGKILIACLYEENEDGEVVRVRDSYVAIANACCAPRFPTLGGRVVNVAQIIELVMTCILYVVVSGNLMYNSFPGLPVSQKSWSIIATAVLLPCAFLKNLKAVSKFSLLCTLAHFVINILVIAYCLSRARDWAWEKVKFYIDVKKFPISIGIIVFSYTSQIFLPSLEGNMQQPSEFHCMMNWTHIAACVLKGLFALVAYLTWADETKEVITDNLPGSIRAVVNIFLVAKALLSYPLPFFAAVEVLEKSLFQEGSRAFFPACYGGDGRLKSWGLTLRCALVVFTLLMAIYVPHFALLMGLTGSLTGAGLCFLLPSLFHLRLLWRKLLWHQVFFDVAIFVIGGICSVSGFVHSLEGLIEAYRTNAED
Outline: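 Crude calf cerebral cortex synaptic vesicles in 20 mM K-Hepes pH 7.4, 4 mM MgSO4, 4 mM KCl, 0.25 M sucrose. Pre-incubated 10 min at 30 °C with varied test compound concentrations. Then 2 mM ATP plus 50 μM [3H]GABA for 10 min. Filtered and washed with 0.15 M KCl.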

VGLUT [5] = details: ref [25], cited from earlier work
[6] = Table 3, Brilliant Yellow analogs, vesicular glutamate uptake
[7] = Table 1, rat brain synaptic vesicles, 50 μM [3H]glutamate ± ATP, 10-min incubation

| Compound | IC50 (VGLUT [1]; [6]) [nM] | IC50 (VGLUT [1]; [7]) [nM] | other results |
| --- | --- | --- | --- |
| CC(=O)Nc1ccc(C=Cc2ccc(NC(C)=O)cc2S(=O)(=O)O)c(S(=O)(=O)O)c1 [4,4-Diacetamidostilbene-2,2’-disulfonate, 4,4’-diacetamidostilbene-2,2’-disulfonate] | > 50000 |  |  |
| Nc1ccc(C=Cc2ccc(N)cc2S(=O)(=O)O)c(S(=O)(=O)O)c1 [4,4-Diaminostilbene-2,2’-disulfonate, 4,4’-diaminostilbene-2,2’-disulfonate] | > 50000 |  |  |
| O=[N+]([O-])c1ccc(C=Cc2ccc([N+](=O)[O-])cc2S(=O)(=O)O)c(S(=O)(=O)O)c1 [4,4’-Dinitrostilbene-2,2’-disulfonate, 4,4’-dinitrostilbene-2,2’-disulfonate] | 1690 ± 110 |  |  |
| O=C(Nc1ccc(C=Cc2ccc(NC(=O)c3ccccc3)cc2S(=O)(=O)O)c(S(=O)(=O)O)c1)c1ccccc1 [4,4’-dibenzamidostilbene-2,2’-disulfonate] | 2000 |  |  |
| O=S(=O)(O)c1cc(NS(=O)(=O)c2ccccc2)ccc1C=Cc1ccc(NS(=O)(=O)c2ccccc2)cc1S(=O)(=O)O [4,4’-diphenylsulfonamidostilbene-2,2’-disulfonate] | > 50000 |  |  |
| O=S(=O)(O)c1ccc2c(N=Nc3cccc4ccccc34)c(O)c(S(=O)(=O)O)cc2c1 [Bordeau R] |  | 6500 |  |
| O=S(=O)(O)c1cc(S(=O)(=O)O)c2c(N=Nc3ccc(N=Nc4ccccc4)cc3)c(O)ccc2c1 [Brilliant Crocein MOO] |  | 7700 |  |
| O=S(=O)([O-])c1cc(N=Nc2ccc(O)cc2)ccc1/C=C/c1ccc(N=Nc2ccc(O)cc2)cc1S(=O)(=O)[O-].[Na+].[Na+] [Brilliant Yellow] | 44 ± 6 | 44 ± 7 | Ki (VGLUT [2]): 12 nM and 12.5 nM; Glutamate uptake [3]: 279,032 dpm; %Control [3]: 112%; Effect on synaptosomal glutamate uptake ([3]; concentrations up to 50 μM): affected neither; Effect on vesicular GABA uptake [4]: affected neither; Inhibition of vesicular glutamate uptake (VGLUT [1]; at 0.3 μM): 80% |
| CCOc1ccc(N=Nc2ccc(/C=C/c3ccc(N=Nc4ccc(OCC)cc4)cc3S(=O)(=O)O)c(S(=O)(=O)O)c2)cc1 [Chrysophenine] | 266 ± 70 |  |  |
| COc1cc(N=Nc2c(C)cc(C)cc2S(=O)(=O)[O-])c(C)cc1N=Nc1c(S(=O)(=O)[O-])cc2cc(Nc3ccccc3)ccc2c1O.[Na+].[Na+] [Direct Violet 51] |  | 148 ± 31 | Glutamate uptake [3]: 258,020 dpm; %Control [3]: 104% |
| O=C([O-])C1=NN(c2ccc(S(=O)(=O)[O-])cc2)C(=O)C1N=Nc1ccc(S(=O)(=O)[O-])cc1.[Na+].[Na+].[Na+] (centres unmarked) [Tartrazine] |  | > 50000 | Inhibitory activity on vesicular glutamate uptake (VGLUT [1]): rather inactive |
| Cc1cc(-c2ccc(/N=N/c3c(S(=O)(=O)O)cc4cc(S(=O)(=O)O)cc(N)c4c3O)c(C)c2)ccc1/N=N/c1c(S(=O)(=O)O)cc2cc(S(=O)(=O)O)cc(N)c2c1O [Trypan Blue] |  |  | IC50 (VGLUT [5]; [26]): 49 nM; Ki (VGLUT [5]): ~50 nM |
| Nitrazine Yellow |  | 4400 |  |
| Sulforhodamine |  | > 50000 | Inhibitory activity on vesicular glutamate uptake (VGLUT [1]): rather inactive |
